# High-throughput results deposited in PubChem BioAssay by several laboratories.
# Mdm2 MdmX PPI = inhibitors of human Mdm2-MdmX association, primary screen, cell-based, luminescence, split luciferase, SaOS-2, uHTS. SaOS-2 split-luciferase Mdm2/MdmX complementation. 3% of 330,000 active. Protein Mdm4 (Homo sapiens) + E3 ubiquitin-protein ligase Mdm2 (Homo sapiens), …. inhibition, % at 8 µM. AID 485346, 2010;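 active means inhibition of at least 50% at 8 µM in the primary screen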
# Target sequence (O15151 whole entry, looked up): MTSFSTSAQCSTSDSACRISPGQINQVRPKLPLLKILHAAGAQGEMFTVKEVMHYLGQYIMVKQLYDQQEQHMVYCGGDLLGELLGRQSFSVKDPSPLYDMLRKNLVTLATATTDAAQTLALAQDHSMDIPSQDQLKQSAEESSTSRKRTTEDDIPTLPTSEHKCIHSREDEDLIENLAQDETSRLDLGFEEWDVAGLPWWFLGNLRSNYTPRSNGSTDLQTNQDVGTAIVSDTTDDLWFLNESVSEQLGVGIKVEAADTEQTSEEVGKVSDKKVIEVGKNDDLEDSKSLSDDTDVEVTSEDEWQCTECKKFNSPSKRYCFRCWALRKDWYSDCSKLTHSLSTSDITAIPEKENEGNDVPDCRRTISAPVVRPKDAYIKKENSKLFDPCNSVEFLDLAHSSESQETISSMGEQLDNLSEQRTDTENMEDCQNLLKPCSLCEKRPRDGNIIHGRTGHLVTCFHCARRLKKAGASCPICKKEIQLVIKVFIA
# Target sequence (Q00987 whole entry, looked up): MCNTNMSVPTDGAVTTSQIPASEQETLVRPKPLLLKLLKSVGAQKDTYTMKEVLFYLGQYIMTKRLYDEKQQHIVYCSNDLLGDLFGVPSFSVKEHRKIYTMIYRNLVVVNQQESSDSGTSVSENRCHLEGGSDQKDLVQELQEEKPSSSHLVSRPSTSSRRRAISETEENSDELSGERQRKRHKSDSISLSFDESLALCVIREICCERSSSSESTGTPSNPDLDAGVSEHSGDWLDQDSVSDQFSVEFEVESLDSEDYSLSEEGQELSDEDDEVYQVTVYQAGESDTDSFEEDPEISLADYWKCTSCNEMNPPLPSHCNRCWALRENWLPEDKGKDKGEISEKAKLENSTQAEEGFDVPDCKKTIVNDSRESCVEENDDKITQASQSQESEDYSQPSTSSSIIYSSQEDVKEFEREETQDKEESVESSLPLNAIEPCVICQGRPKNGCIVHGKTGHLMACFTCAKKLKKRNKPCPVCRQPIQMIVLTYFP
# aSyn UTR inh = MLPCN primary screen, SNCA 5' untranslated region; alpha-synuclein 5'UTR reporter, inhibitor activity; inhibition, % (tested at 7.5 µM); 0.82% of 300,000 active; in the data active means inhibition above about 60%;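 further: H4 neuroglioblastoma cells stably carrying SNCA 5'UTR luciferase fusion; 0% = DMSO wells and 100% = positive control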
# 697 NFkB inh = inhibitors of PMA/ionomycin-induced NF-kB reporter, 697 cells, primary screen, B-cell NF-kB inhibitor project, cell-based, luminescence, uHTS. 0.33% of 330,000 active. inhibition, % at 4 µM. 697 B-cell NF-kB luciferase reporter, 16 h. AID 435022, 2010; in the data active means inhibition above about 35%
# IMP-1 inhibitor = IMP-1 metallo-beta-lactamase inhibitors, primary screen, biochemical, epi-absorbance readout, Pseudomonas aeruginosa enzyme; purified IMP-1, nitrocefin hydrolysis, epi-absorbance fluorescence; inhibition, % at 5.6 µM; 0.45% of 290,000 active;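 active means inhibition above the mean plus 3 SD of all compounds in the same screening run, cut at about 4.5% in these data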;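 further: 0% = IMP-1 with DMSO and 100% = DMSO wells lacking enzyme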
#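 Material – recombinant IMP-1 enzyme, purified · Amount – IMP-1 0.2 nM before substrate addition · Medium – HEPES buffer pH 7.1 with ZnSO4 and Brij 35 · Timing – 25 °C, 15 min preincubation, 25 min reaction · Measured by – plate fluorescence quenching by hydrolysis product, ex 480/em 530 nm · Read-out – percent enzyme inhibition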
# VIM-2 inh = VIM-2 metallo-beta-lactamase inhibitors, primary screen, biochemical, epi-absorbance readout, Pseudomonas aeruginosa enzyme. inhibition, % at 5.6 µM. 0.89% of 290,000 active. purified VIM-2, nitrocefin hydrolysis, epi-absorbance fluorescence;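 active means inhibition above the mean of all tested compounds plus 3 SD, cutoff set per screening run, cut at about 7.5% in these data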;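 further: red hydrolysis product quenches plate fluorescence so inhibitors raise well fluorescence; 0% = enzyme with DMSO and 100% = DMSO without enzyme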
# Jurkat NFkB inh = inhibitors of induced NF-kB luciferase reporter, primary screen, TCR NF-kB activation inhibitor project, cell-based, luminescence, uHTS; Jurkat, PMA/ionomycin-induced NF-kB luciferase reporter; inhibition, % at 4 µM; 0.53% of 330,000 active; AID 435003, 2010; in the data active means inhibition above about 50%
# Mdm2 MdmX conf = Mdm2-MdmX complex disruptors, retested hits, confirmation, luminescence, single concentration | AID 489028, 2010 | inhibition, % at 8 µM | 55% of 10,000 active | shares compounds with Mdm2 MdmX PPI | Mdm2-MdmX binding, luminescent assay; in the data active means inhibition above about 40%
# Full FLuc ctr = full-length luciferase signal inhibition, confirmation, counter-screen for Mdm2/MdmX interaction inhibitor project, cell-based, single concentration, SaOS-2; SaOS-2 full-length luciferase counterscreen, luminescence; shares compounds with Mdm2 MdmX PPI; inhibition, % at 8 µM; AID 504607, 2011; 77% of 6,200 active;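 active means mean inhibition at 8 µM reaching about 37%, which flags the compound as non-specific, limit read from the data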;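 further: p53-null SaOS-2 cells with luciferase driven by a doxycycline-inducible promoter; compound on cells about two nights before reading with doxycycline added after day one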
# Starred values were filed as active, the others as inactive; nt = no result shown. A selection: hits, their analogues and other compounds. The true share with any hit is near 4.7%.
SMILES,Mdm2 MdmX PPI,aSyn UTR inh,697 NFkB inh,IMP-1 inhibitor,VIM-2 inh,Jurkat NFkB inh,Mdm2 MdmX conf,others
COC(=O)N1C(=O)[C@@](c2ccccc2)(C(C)C)N1C(=O)OC,55*,4,17,-4,-2,22,31,
COc1ccc(-c2cc(C(=O)Nc3c(C)nn(Cc4ccccc4)c3C)no2)cc1,63*,-2,-12,-4,-1,2,20,
COCCNc1cc(C)nc2cc(-c3ccc(C)cc3)nn12,13,-33,-9,-1,0,-7,nt,
Nc1c(N(CCC2=CCCCC2)C(=O)COc2ccc(F)cc2)c(=O)[nH]c(=O)n1Cc1ccccc1,53*,nt,26,nt,nt,-4,11,
Cn1c(CCN2CCCC2)nc2cc(NS(=O)(=O)c3ccc(Cl)cc3)ccc21,69*,-11,6,-5,-4,-6,32,
COc1ccc(C2=Nn3c(nnc3-c3ccccc3Cl)SC2)cc1OCC1CC1,73*,nt,-12,nt,nt,13,57*,Full FLuc ctr=45*
O=C(c1ccc(F)c(S(=O)(=O)N2CCOCC2)c1)N1CCc2ccccc21,7,36,4,-1,-1,14,nt,
COc1ccccc1NC(=O)c1cc(-c2cc(OC)c(OC)c(OC)c2)nc2ccccc12,55*,-21,29,-2,-3,-15,29,
CCOc1ccc(Br)cc1C1C(C(=O)OC)=C(N)Oc2cc(N(C)C)ccc21 (configuration not stated),80*,-24,16,-2,-1,25,55*,Full FLuc ctr=55*
COc1ccc(OC)c(-c2cc(-c3cccnc3)nc(N)c2C#N)c1,63*,0,-57,-3,-1,35,62*,Full FLuc ctr=76*
Cc1nn(C(C)C)c(C)c1CN1CCC(C(=O)Nc2cccc(-c3cccc(F)c3)c2)CC1,78*,-15,5,-1,0,13,52*,Full FLuc ctr=62*
Cc1ccc(S(=O)(=O)N2CCCC2)cc1C(=O)NCC(C)(C)N1CCOCC1,-8,nt,-8,nt,nt,-9,nt,
CC(=O)c1cccc(NC(=O)C(Sc2ncnc3ccccc23)c2ccccc2)c1 (configuration not stated),31,-28,-10,-4,-2,11,nt,
O=C(Nc1cccc(/C=C/c2ccccn2)c1)c1ccc(-n2cncn2)c([N+](=O)[O-])c1,62*,-27,-39,nt,nt,-20,38,
COc1cc(NC(=O)c2ccccc2)ccc1NC(=O)c1cc2ccccc2o1,44,-10,-55,0,0,-1,nt,
C=CC[C@@H](CC(=O)N(CCO)Cc1ccccc1)C(=O)N[C@@H](COC(=O)[C@@H](CC=C)Cc1ccc(F)cc1)Cc1c[nH]c2ccccc12,76*,nt,1,nt,nt,7,21,
COCCn1c(SCC(=O)Nc2ccc(OC)cc2)nc2c(oc3ccccc32)c1=O,99*,16,12,0,1,-6,15,
CCCCn1c(-c2ccc(C(C)(C)C)cc2)nc2cc3[nH]c(=O)c(C(C)C)nc3cc21,64*,-21,-46,-4,-4,-13,26,
O=C(/C=C/c1ccccc1[N+](=O)[O-])NCCCN1CCCC1=O,11,-18,-8,-3,-2,-8,nt,
CC(=O)Nc1ccc(/C=C/c2nc(-c3ccccc3O)n[nH]2)cc1,-10,-202,-26,-2,-4,-47,nt,
CCC(=O)N(C1=C(NC(C)C)C(=O)c2ccccc2C1=O)C(C)C,1,-27,-1,-3,-2,7,nt,
O=C(NCc1n[nH]c(=S)n1-c1ccc(Cl)c(Cl)c1)c1ccco1,3,-12,-14,-2,-2,-2,nt,
COc1cc(OC)cc(C(=O)NNC(=O)c2ccccn2)c1,51*,73*,-12,-2,-3,-11,47*,Full FLuc ctr=51*
CC(=O)N1c2c(cc(Br)cc2S(=O)(=O)NCc2ccc(C)cc2)CC1C (configuration not stated),23,16,4,-1,-2,2,nt,
O=C1CC(=O)N(CCNc2ncc(C(F)(F)F)cc2Cl)C(=O)N1,23,7,-16,0,2,15,nt,
SMILES,Mdm2 MdmX PPI,aSyn UTR inh,697 NFkB inh,IMP-1 inhibitor,VIM-2 inh,Jurkat NFkB inh,Mdm2 MdmX conf,others
CCc1ccc(NC(=O)c2nc(S(=O)(=O)Cc3ccccc3)ncc2Cl)cc1,99*,91*,-129,-1,-1,38,84*,Full FLuc ctr=51*
C[C@H](CO)N1C[C@H](C)[C@@H](CN(C)S(=O)(=O)c2ccccc2)Oc2ccc(NC(=O)NC3CCCCC3)cc2C1=O,-10,nt,12,nt,nt,7,nt,
CCNC(=S)N(CCCN(C)C)Cc1cc2cc3c(cc2[nH]c1=O)OCCO3,9,-9,7,-2,-1,-11,nt,
O=C1/C(=C\c2cc(Br)cc(Br)c2O)SC(=S)N1Cc1ccccc1,91*,2,-4,4,-9,-12,79*,Full FLuc ctr=37*
Cn1c(=O)[nH]c(=O)c2c1nc(N1CCCC1)n2CCCSc1nc2ccccc2o1,8,39,-45,-3,-2,1,nt,
CCOC(=O)C(=CNc1nc(-c2ccccc2)c(C(=O)Nc2ccc(-c3ccccc3)cc2)s1)C(=O)OCC,71*,-32,3,-2,-3,-2,15,
O=C(Nc1cccnc1)c1cccs1,77*,9,2,-1,-3,-10,70*,Full FLuc ctr=40*
Oc1ccccc1C(Nc1nccs1)c1ccc2cccnc2c1O (configuration not stated),64*,77*,-45,-4,-3,8,78*,Full FLuc ctr=48*
CCOc1ccc2oc(C(=O)N3CCN(c4ccccc4OCC)CC3)c(C)c2c1,15,0,-6,nt,nt,-14,nt,
COc1cccc(CNc2ncc(C(=O)Nc3cc(OC)c(OC)c(OC)c3)c(C)n2)c1,55*,-22,-49,-2,-1,42,57*,Full FLuc ctr=48*
COc1ccc(S(=O)(=O)N2CCC3(CC2)CC(=O)c2ccccc2O3)cc1C,21,-17,15,nt,nt,-8,nt,
COc1ccc(NC(C)C(=O)N/N=C/c2c(O)ccc3ccccc23)cc1 (configuration not stated),65*,45,1,-2,-4,9,56*,Full FLuc ctr=39*
